“Also recorded” adds a separate entry of the source.
Tests used:
mantle cell lymphoma [1] = conditions: Phase I trial, patients with refractory disease; cited from earlier work
[2] = tested on: Granta 519 and Z138 cell lines; assay: MAP kinase pathway; format: cell-based, human; conditions: 24 hrs
mantle cell lymphoma [3] = conditions: refractory or relapsed MCL patients; cited from earlier work
Z138C cells = assay: cell cycle distribution, propidium iodide flow cytometry; format: cell-based, human; conditions: 24 hours; for accumulation of cells in the sub-G1 phase: for ON123300 at higher concentrations
In short: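 Z138C cells were treated with DMSO or increasing concentrations of test compound for 24 hours. They were then ethanol-fixed, PBS-washed and stained with RNase plus propidium iodide at 37°C for 20 min. DNA content was measured by flow cytometry to assign cell-cycle phases.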

PI3K-δ = PI3K-δ (Homo sapiens, UniProt O00329); assay: in vitro kinase assay, recombinant protein; format: biochemical
In short: (§1)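 Recombinant kinases were incubated with the indicated concentrations of test compound in in vitro kinase assays. Activity values were plotted against log drug concentration. IC50 came from sigmoidal non-linear regression with variable slope.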

[4] = tested on: Granta 519 and Z138C cells; assay: PI3K/AKT/mTOR pathway western blot; format: cell-based, human; conditions: 24 hours
In short: (§2)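 Granta 519 and Z138C cells (RPMI or DMEM, 10% FBS, pen-strep, 37°C, 5% CO₂) received vehicle or increasing concentrations of test compound for 24 hours. Whole-cell extracts were made in NP-40 lysis buffer (Tris pH 7.4, NaF, Na₃VO₄), run on SDS-PAGE and blotted to nitrocellulose. Detection used infrared imaging, GAPDH was the loading control, and 4 independent experiments were done.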

[5] = tested on: Granta 519 and Z138C cells; assay: apoptosis markers; format: cell-based, human; conditions: for PARP cleavage at lower concentrations: 72–96 hrs incubation, data not shown
In short: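 Granta 519 and Z138C cells were treated with test compound, then lysed in NP-40 buffer. Western blots on nitrocellulose assessed full-length caspases 3, 7 and 9 and PARP cleavage as apoptosis markers.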

ARK5 = ARK5 (Homo sapiens, UniProt O60285); assay: in vitro kinase assay, recombinant protein; format: biochemical
In short: as §1

HeLa cells = assay: TNF-α induced p65 NF-kB phosphorylation western blot; format: cell-based, human; conditions: 5ng/ml TNF-α for 5 min after treatment
In short: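 Positive-control system: HeLa cells were pretreated with test compound, then stimulated with 5ng/ml TNF-α for 5 min. Phospho-p65 NF-kB was assessed by western blot of whole-cell extracts.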

[6] = tested on: Granta 519 and Z138C cells; assay: CDK4/CYCLIN D/Rb pathway western blot; format: cell-based, human; conditions: 24 hours; for phosphorylation of pRb and p130: increasing concentrations
In short: as §2

[7] = tested on: exponentially growing Z138 cells; assay: p65; format: cell-based, human; conditions: 24 hrs
In short: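 Exponentially growing Z138 cells were exposed to test compound. Whole-cell extracts were probed by western blot for p65 (NF-kB) phosphorylation.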

[8] = tested on: primary patient-derived MCL cells (MEM1 ibrutinib-sensitive, MEM2 ibrutinib-resistant); assay: Annexin V staining of primary patient-derived MCL; format: cell-based, human; conditions: 5µM ON123300; 24 hrs (legend: 18 hrs)
In short: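 Patient MCL specimens (lymph node or peripheral blood) made into single-cell suspensions and cryopreserved in 90% FBS/10% DMSO in liquid nitrogen. Cells exposed to the indicated concentrations of test compound for 18 hrs. Apoptosis read as FITC-Annexin V staining by flow cytometry.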

BT-20 = assay: GI50 growth inhibition assay; format: cell-based; conditions: Homo sapiens, BT-20, 96 h
In short: (§3)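 Cell lines were grown in DMEM or RPMI with 10% FBS and pen-strep at 37°C, 5% CO₂, and were mycoplasma-negative. Cells were seeded at 2.5×10³ per 0.1 ml per well, and test compound was added 24 hrs later at the indicated concentrations. Viable cells were measured by resazurin (Cell Titer Blue) read-out 96 hrs post-treatment in duplicate wells.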

HCT-15 = assay: GI50 growth inhibition assay; format: cell-based; conditions: Homo sapiens, HCT-15, 96 h
In short: as §3

COLO-205 = assay: GI50 growth inhibition assay; format: cell-based; conditions: Homo sapiens, COLO 205, 96 h
In short: as §3

CDK8 = CDK8 (Homo sapiens, UniProt P49336); assay: in vitro kinase assay; format: biochemical; conditions: data not shown
SW480 = assay: GI50 growth inhibition assay; format: cell-based; conditions: Homo sapiens, SW480, 96 h
In short: as §3

BT-474 = assay: GI50 growth inhibition assay; format: cell-based; conditions: Homo sapiens, BT-474, 96 h
In short: (§4)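 Cells from ATCC were grown in DMEM or RPMI with 10% FBS and penicillin-streptomycin at 37°C, humidified, 5% CO₂, and tested mycoplasma-negative. They were seeded at 2.5×10³ cells per 0.1 ml per well. Test compound was added 24 hrs after plating at a range of concentrations. Viable cells were measured by Cell Titer Blue from duplicate wells 96 hrs after treatment.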

MIA-PaCa-2 = assay: GI50 growth inhibition assay; format: cell-based; conditions: Homo sapiens, MIA PaCa-2, 96 h
In short: as §4

CDK2 = CDK2 (Homo sapiens, UniProt P24941); assay: in vitro kinase assay; format: biochemical; conditions: data not shown
SNU-398 = assay: GI50 growth inhibition assay; format: cell-based; conditions: Homo sapiens, SNU-398, 96 h
In short: as §3

SNU-5 = assay: GI50 growth inhibition assay; format: cell-based; conditions: Homo sapiens, SNU-5, 96 h
In short: as §3

[9] = plasma level pharmacokinetics; format: in vivo, CD-1 mice; conditions: for area under the curve (AUC) as molar concentration / area under the curve (AUC): plasma
In short: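 Female CD-1 mice (10–12 weeks) received 50mg/kg test compound dissolved in water, ip or by oral gavage. Sampling was at 10, 30 min and 1, 2, 4, 8 h, n=2 per time point, with heart-puncture blood into heparin/EDTA tubes. Plasma was analysed by LC/MS, and AUC was calculated by the trapezoidal rule.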

[10] = previous studies; cited from earlier work
MCL cell lines = assay: GI50 assays, MCL cell lines versus other tumor types; format: cell-based, human; conditions: over a 96 hr period
In short: as §3

DLD-1 = assay: GI50 growth inhibition assay; format: cell-based; conditions: Homo sapiens, DLD-1, 96 h
In short: as §3

Z138C xenograft = assay: Z138C tumor xenograft assay; format: in vivo, nu/nu mice
Z138C = assay: GI50 growth inhibition assay; format: cell-based; conditions: Homo sapiens, 96 h
In short: as §4

MDA-MB-157 = assay: GI50 growth inhibition assay; format: cell-based; conditions: Homo sapiens, MDA-MB-157, 96 h
In short: as §3

GRANTA-519 = assay: GI50 growth inhibition assay; format: cell-based; conditions: Homo sapiens, Granta-519, 96 h
In short: as §3

[11] = tested on: primary patient-derived MCL cells (MEM1, MEM2); assay: Rb and AKT pathway western blot in primary MCL; format: cell-based, human; conditions: both primary MCL samples, 18 hrs
In short: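 Red cells were removed from primary MCL samples with ammonium chloride. Cells were then treated with increasing concentrations of test compound for 18 hrs and lysed in RIPA buffer (25mM Tris-HCl pH 7.5, 150mM NaCl, 1% NP40, 1% SDS, phosphatase inhibitors). […], nitrocellulose transfer and infrared imaging.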

MDA-MB-231 = assay: GI50 growth inhibition assay; format: cell-based; conditions: Homo sapiens, MDA-MB-231, 96 h
In short: as §3

CDK1 = CDK1 (Homo sapiens, UniProt P06493); assay: in vitro kinase assay; format: biochemical; conditions: data not shown
[12] = maximum tolerated dose study; format: in vivo, CD-1 mice
In short: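 Female CD-1 mice (10–12 weeks), n=3 per group, were used. One arm received a single ip dose of 100 or 200 mg/kg, with toxicity signs and body weight followed for 7 days. The other arm received 200mg/kg ip for 5 consecutive days, followed for 10 days.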

CDK5 = CDK5 (Homo sapiens, UniProt Q00535); assay: in vitro kinase assay; format: biochemical; conditions: data not shown
CDK5, sequence (Q00535 whole entry): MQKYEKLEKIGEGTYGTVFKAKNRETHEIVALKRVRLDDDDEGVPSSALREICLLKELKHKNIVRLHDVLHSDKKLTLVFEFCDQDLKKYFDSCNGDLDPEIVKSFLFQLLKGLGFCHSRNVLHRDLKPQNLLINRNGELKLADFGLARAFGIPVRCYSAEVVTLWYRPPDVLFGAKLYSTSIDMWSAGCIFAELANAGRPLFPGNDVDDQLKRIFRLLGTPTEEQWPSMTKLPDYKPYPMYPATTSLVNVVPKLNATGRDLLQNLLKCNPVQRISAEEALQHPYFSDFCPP
CDK5, sequence (Q15078 99-307 partner limits assumed): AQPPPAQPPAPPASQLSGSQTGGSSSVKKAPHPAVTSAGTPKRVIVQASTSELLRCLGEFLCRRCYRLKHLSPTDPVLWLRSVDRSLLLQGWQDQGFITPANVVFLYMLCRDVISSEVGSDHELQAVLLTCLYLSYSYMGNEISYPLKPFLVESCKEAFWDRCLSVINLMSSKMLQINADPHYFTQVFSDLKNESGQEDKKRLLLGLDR

PI3K-δ, sequence (O00329 whole entry): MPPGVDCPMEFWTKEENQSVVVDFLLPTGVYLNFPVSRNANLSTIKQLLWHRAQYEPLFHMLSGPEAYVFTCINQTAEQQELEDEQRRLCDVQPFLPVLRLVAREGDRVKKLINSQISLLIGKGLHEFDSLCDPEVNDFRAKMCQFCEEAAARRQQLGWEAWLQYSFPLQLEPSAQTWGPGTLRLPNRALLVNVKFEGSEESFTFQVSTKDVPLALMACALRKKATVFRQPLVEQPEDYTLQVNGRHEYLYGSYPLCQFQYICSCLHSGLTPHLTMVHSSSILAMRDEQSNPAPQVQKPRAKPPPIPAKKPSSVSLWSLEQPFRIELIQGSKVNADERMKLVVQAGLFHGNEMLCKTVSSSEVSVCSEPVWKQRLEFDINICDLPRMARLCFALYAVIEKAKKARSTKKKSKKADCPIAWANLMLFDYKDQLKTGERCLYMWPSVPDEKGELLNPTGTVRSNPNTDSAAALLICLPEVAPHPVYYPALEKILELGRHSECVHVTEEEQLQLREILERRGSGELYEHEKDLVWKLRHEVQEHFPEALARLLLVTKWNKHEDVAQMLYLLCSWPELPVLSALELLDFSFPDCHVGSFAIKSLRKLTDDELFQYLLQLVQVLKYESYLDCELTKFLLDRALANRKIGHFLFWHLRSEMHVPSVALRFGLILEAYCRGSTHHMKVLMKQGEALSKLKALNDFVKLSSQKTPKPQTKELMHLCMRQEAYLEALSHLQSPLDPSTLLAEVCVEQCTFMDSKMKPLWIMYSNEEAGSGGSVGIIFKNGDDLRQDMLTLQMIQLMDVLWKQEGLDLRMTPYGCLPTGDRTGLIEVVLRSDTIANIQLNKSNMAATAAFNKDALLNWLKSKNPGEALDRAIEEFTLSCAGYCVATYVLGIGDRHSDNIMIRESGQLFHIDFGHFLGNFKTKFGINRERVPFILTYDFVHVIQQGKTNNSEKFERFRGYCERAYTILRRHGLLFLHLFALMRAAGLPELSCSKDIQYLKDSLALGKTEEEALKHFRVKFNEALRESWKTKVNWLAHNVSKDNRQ
PI3K-δ, sequence (P27986 whole entry partner): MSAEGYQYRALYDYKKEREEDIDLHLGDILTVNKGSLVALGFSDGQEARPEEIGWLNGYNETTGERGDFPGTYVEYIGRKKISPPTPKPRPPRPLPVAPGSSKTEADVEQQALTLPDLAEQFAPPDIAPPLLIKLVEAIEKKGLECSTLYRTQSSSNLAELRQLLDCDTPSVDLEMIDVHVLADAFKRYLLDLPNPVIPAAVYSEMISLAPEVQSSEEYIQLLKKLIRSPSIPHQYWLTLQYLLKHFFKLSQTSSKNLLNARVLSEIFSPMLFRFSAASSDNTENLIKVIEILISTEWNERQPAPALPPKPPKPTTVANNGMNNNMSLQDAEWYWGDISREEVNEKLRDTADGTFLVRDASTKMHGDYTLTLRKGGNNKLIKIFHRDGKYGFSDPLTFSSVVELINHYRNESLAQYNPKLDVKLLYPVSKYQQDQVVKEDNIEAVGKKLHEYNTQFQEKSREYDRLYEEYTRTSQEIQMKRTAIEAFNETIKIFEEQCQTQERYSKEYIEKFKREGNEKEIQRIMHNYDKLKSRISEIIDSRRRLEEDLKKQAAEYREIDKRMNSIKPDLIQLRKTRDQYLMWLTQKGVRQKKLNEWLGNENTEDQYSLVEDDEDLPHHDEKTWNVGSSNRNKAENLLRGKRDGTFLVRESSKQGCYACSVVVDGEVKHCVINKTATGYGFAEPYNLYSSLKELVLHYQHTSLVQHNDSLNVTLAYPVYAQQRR
CDK1, sequence (P06493 whole entry): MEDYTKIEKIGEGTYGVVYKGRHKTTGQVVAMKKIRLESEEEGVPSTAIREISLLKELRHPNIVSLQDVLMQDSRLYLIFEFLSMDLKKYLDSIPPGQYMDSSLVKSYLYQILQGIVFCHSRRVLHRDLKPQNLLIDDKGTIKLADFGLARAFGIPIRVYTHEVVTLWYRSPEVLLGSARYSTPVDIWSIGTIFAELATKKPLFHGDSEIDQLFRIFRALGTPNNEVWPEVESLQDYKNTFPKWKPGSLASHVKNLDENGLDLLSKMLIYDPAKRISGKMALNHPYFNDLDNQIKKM
CDK1, sequence (P14635 whole entry, further chain): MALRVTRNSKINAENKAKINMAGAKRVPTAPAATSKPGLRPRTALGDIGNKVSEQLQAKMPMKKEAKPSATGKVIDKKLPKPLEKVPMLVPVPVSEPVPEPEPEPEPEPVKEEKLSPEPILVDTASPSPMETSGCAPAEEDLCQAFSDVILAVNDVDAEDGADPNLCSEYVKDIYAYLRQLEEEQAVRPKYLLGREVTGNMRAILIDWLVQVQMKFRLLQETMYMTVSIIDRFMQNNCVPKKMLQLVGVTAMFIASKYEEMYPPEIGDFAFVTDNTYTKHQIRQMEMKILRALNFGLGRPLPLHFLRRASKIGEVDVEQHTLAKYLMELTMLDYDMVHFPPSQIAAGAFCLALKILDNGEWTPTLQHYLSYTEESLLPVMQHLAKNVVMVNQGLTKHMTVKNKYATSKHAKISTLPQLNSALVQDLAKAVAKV
CDK8, sequence (P49336 whole entry): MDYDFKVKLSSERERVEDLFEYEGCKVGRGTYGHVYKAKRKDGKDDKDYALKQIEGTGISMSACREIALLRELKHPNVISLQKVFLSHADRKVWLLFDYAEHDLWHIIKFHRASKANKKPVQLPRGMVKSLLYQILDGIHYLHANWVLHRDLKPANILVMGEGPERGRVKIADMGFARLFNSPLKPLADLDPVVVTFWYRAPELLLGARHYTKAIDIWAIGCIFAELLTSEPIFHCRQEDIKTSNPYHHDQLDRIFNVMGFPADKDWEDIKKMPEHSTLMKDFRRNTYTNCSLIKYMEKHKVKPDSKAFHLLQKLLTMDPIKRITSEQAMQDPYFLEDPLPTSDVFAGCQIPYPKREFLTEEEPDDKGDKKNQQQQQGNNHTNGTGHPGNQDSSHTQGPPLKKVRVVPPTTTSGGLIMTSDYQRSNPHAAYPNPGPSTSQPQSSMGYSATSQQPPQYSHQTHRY
CDK8, sequence (P24863 whole entry partner): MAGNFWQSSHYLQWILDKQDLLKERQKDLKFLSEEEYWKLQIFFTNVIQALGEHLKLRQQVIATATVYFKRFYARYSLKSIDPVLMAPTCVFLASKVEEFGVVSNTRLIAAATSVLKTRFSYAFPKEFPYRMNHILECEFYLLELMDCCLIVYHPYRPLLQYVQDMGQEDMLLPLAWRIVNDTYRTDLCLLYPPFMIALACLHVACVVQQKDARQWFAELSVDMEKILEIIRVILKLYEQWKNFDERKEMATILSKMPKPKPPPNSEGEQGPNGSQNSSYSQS
ARK5, sequence (O60285 whole entry): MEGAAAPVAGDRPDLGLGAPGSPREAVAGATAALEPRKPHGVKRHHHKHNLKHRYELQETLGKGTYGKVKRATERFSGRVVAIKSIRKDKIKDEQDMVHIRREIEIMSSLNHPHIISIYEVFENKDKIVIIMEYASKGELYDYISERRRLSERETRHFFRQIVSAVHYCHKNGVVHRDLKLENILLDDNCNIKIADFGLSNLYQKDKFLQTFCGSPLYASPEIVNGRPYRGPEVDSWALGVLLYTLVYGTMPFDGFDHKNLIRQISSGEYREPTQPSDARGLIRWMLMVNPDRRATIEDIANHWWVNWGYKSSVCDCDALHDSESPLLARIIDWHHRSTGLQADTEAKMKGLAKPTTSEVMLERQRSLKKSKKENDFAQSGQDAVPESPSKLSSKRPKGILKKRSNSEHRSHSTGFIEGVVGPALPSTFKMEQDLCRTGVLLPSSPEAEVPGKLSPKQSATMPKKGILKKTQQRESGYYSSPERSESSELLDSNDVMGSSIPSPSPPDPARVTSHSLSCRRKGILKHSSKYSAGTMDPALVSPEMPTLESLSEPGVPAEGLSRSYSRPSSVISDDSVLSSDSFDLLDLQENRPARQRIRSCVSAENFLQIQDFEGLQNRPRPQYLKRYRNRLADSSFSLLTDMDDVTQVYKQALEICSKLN

CC[C@H](Nc1ncnc2[nH]cnc12)c1nc2cccc(F)c2c(=O)n1-c1ccccc1 [idelalisib]
efficacy as a single agent (mantle cell lymphoma [1]): modestly effective

N#CC(=C(/N)Sc1ccccc1N)/C(C#N)=C(/N)Sc1ccccc1N [U0126]
phosphorylation status of MEK or ERK kinases [2]: potently inhibited

C=CC(=O)N1CCC[C@@H](n2nc(-c3ccc(Oc4ccccc4)cc3)c3c(N)ncnc32)C1 [Ibrutinib]
patients with complete remission (mantle cell lymphoma [3]): approximately 21%

CC(=O)c1c(C)c2cnc(Nc3ccc(N4CCNCC4)cn3)nc2n(C2CCCC2)c1=O [PD0332991, reference compound]
accumulation of cells in the sub-G1 phase (Z138C cells): little or no accumulation of cells in the sub-G1 phase
accumulation of cells in the G1 phase (Z138C cells; increasing concentrations): rapid accumulation of the cells in the G1 phase
IC50 (PI3K-δ): > 10000 nM
inhibitory activity against PI3K-δ (PI3K-δ; in vitro kinase assay): failed to show any inhibitory activity
phosphorylation status of AKT, mTOR, 4EBP1 and S6 ribosomal protein (S6RB) [4]: no discernable change
PARP cleavage at lower concentrations [5]: did not show any PARP cleavage
evidence of apoptosis (PARP cleavage, caspases) ([5]; 24 hrs, increasing concentrations): no evidence of apoptosis
IC50 (ARK5): > 5000 nM
phosphorylation status of p65 (HeLa cells): little or no effect
levels of CDK4 and CDK2 [6]: unaffected
p21 levels [6]: not readily seen
phosphorylation of pRb and p130 [6]: inhibited the phosphorylation of pRb and p130
phosphorylation status of MEK or ERK kinases [2]: neither ON123300 nor PD0332991 has any effect
phosphorylation status of p65 (NF-kB) [7]: no change

Nc1ccc2ncnc(NCCc3ccc(Oc4ccccc4)cc3)c2c1 [QNZ]
phosphorylation status of p65 (HeLa cells): strong inhibition

CN1CCN(c2ccc(Nc3ncc4cc(C#N)c(=O)n(C5CCCC5)c4n3)cc2)CC1 [ON123300, 8-cyclopentyl-2-[4-(4-methyl-piperazin-1-yl)-phenylamino]-7-oxo-7,8-dihydro-pyrid o[2,3-d]pyrimidine-6-carbonitrile]
cells stained Annexin V+ [8]: ~100%
GI50 (BT-20): 100 nM
concentrations at which cells accumulated in the G1 phase (Z138C cells): 0.1 to 1.0 µM
accumulation of cells in the sub-G1 phase (Z138C cells): eventually accumulated in the sub-G1 phase
GI50 (HCT-15): 400 nM
GI50 (COLO-205): 200 nM
inhibitory activity against CDK8 (CDK8): little inhibitory activity
GI50 (SW480): 100 nM
GI50 (BT-474): 250 nM
AKT Ser473 phosphorylation [4]: inhibition of AKT Ser473 phosphorylation
FOXO1 phosphorylation [4]: inhibition of FOXO1 phosphorylation
mTOR phosphorylation at Ser2481 [4]: inhibition of mTOR phosphorylation at Ser2481
phosphorylation of 4EBP1 and S6RB [4]: inhibited
GI50 (MIA-PaCa-2): 250 nM
inhibitory activity against CDK2 (CDK2): little inhibitory activity
GI50 (SNU-398): 300 nM
GI50 (SNU-5): 200 nM
oral bioavailability ([9]; mice): orally bio-available
area under the curve (AUC) as molar concentration ([9]; 50mg/kg ip): 16.71 µM/ml/hr
area under the curve (AUC) ([9]; 50mg/kg ip injection): 7.18 µg/mL/h
area under the curve (AUC) ([9]; 50mg/kg oral gavage (po)): 2.78 µg/mL/h
area under the curve (AUC) as molar concentration ([9]; 50mg/kg po): 6.47 µM/ml/hr
PARP cleavage at lower concentrations [5]: readily resulted in PARP cleavage
concentration at which PARP cleavage is seen ([5]; 24 hrs): greater than or equal to 2.5 µM
levels of full-length caspases 3, 7 and 9 ([5]; 24 hrs): decreases in the levels of full-length forms of caspases 3, 7 and 9
blood-brain barrier crossing [10]: readily crosses the blood-brain barrier
concentrations inducing growth arrest and cell death (MCL cell lines): 25 to 50 nM
phosphorylation status of p65 (HeLa cells): little or no effect
GI50 (DLD-1): 100 nM
total body weights (Z138C xenograft; 100mg/kg daily treatment): did not cause a significant reduction
tumor growth (Z138C xenograft; 100mg/kg daily, ip, 2-week period, p<0.05): significantly inhibited; also recorded: markedly inhibited tumor growth
GI50 (Z138C): 25 nM
GI50 (MDA-MB-157): 250 nM
levels of CDK4 and CDK2 [6]: unaffected
p21 levels [6]: loss of p21 levels
levels of CYCLIN D1 ([6]; as a function of concentration): declined
phosphorylation of pRb and p130 [6]: inhibited the phosphorylation of pRb and p130
GI50 (GRANTA-519): 35 nM
levels of Rb and AKT phosphorylation [11]: reductions in the levels of Rb and AKT phosphorylation
phosphorylation of S6RB [11]: inhibited
phosphorylation status of MEK or ERK kinases [2]: neither ON123300 nor PD0332991 has any effect
phosphorylation status of p65 (NF-kB) [7]: no change
GI50 (MDA-MB-231): 200 nM
inhibitory activity against CDK1 (CDK1): little inhibitory activity
survival rate ([12]; 200mg/kg ip for 5 consecutive days, at least 10 days post-administration): 100%
signs of toxicity ([12]; 200mg/kg ip for 5 consecutive days, data not shown): did not exhibit any signs of toxicity
toxicity ([12]; mice, administered orally or intraperitoneally): minimally toxic
survival rate ([12]; single ip dose 100 or 200 mg/kg, 7 days): 100%
signs of toxicity and body weights ([12]; single ip dose 100 or 200 mg/kg, monitored 7 days): No signs of toxicity or weight loss
inhibitory activity against CDK5 (CDK5): little inhibitory activity

Reference: publication PMC4703501 (Leukemia, 2015)
